Experimental data as given in ChEMBL document CHEMBL2016463, “A Novel (18)F-Labeled Imidazo[2,1-b]benzothiazole (IBT) for High-Contrast PET Imaging of β-Amyloid Plaques” (ACS Med Chem Lett, 2011).
pKi: −log10 of the molar value. The source made the active and inactive calls. No cut-off for these calls is given here.

Tests used:
Brain [1] = experiment: Drug uptake in Balb-C mouse brain at 4 to 6 MBq, iv after 5 mins by gamma counting relative to [11C]Pittsburgh compound B; format: ADME, organism-based; conditions: in vivo
Summary of the method: (§1)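 Male Balb-C mice received tracer or [11C] reference. Brain uptake was measured at 5 and 30 min pi and reported as mean ± SD, n ≥ 4.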

Brain [2] = experiment: Drug uptake in Balb-C mouse brain at 4 to 6 MBq, iv after 30 mins by gamma counting relative to [11C]Pittsburgh compound B; format: ADME, organism-based; conditions: in vivo, 0.5 h; summary of the method: as §1
Cortex [3] = experiment: Binding affinity to amyloid beta plaque in APP/PS1 Alzheimer's disease mouse brain cortex at 4 MBq after 45 mins postinjection by immunohistochemistry analysis relative to control; format: functional, organism-based; set-up: dose or concentration left out as unconfirmed; conditions: tested as the 3H-labelled form
Cortex [4] = experiment: Binding affinity to amyloid beta plaque in APP/PS1 Alzheimer's disease mouse brain cortex at 13.5 MBq after 45 mins postinjection by immunohistochemistry analysis relative to control; format: functional, organism-based; set-up: dose or concentration left out as unconfirmed; conditions: tested as the 18F-labelled form
Cortex [5] = experiment: Drug uptake in APP/PS1 Alzheimer's disease mouse brain cortex at 4 MBq at 45 mins postinjection by dual label autoradiography relative to control; format: ADME, organism-based; conditions: in vivo, 0.75 h
Summary of the method: (§2)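 Multimodal study of one 25-month-old APP/PS1 Tg mouse, with a 28-month-old control. Tail-vein coinjection of 18F tracer plus [3H]-reference: 13.5 + 4.0 MBq (Tg) or 10.0 + 3.7 MBq (control). Mice underwent µPET/CT for 45 min in list mode and were killed at 45 min. Ex vivo work included regional brain biodistribution and dual-label (3H/18F) digital autoradiography on 12 µm axial sections.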

Cortex [6] = experiment: Drug uptake in APP/PS1 Alzheimer's disease mouse brain cortex at 4 MBq at 45 mins postinjection by uPET/CT analysis relative to control; format: ADME, organism-based; conditions: in vivo, 0.75 h; summary of the method: as §2
Brain [7] = experiment: Ratio of drug uptake in Alzheimer's disease patient brain to healthy human brain; format: ADME, tissue-based; conditions: in vivo
[8] = target: T1, Amyloid-beta precursor protein (Homo sapiens, UniProt P05067); experiment: Displacement of [3H]Pittsburgh compound B from human Abeta1-40 after 3 hrs by liquid scintillation counting
[9] = target: T1, Amyloid-beta precursor protein; experiment: Displacement of [3H]Pittsburgh compound B from human Abeta1-42 after 3 hrs by liquid scintillation counting
[10] = Metabolic stability in Balb-C mouse blood at 21 to 32 MBq, iv after 10 mins by gamma counting; format: ADME, organism-based; conditions: read-out: Stability
Summary of the method: (§3)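 Balb-C mice were sampled for blood and brain tissue at 10 and 30 min pi. Radioactivity speciation is given as % intact tracer.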

[11] = Metabolic stability in Balb-C mouse blood at 21 to 32 MBq, iv after 30 mins by gamma counting; format: ADME, organism-based; conditions: read-out: Stability; summary of the method: as §3
[12] = Metabolic stability in Balb-C mouse brain at 21 to 32 MBq, iv after 10 mins by gamma counting; format: ADME, organism-based; conditions: read-out: Stability; summary of the method: as §3
[13] = Metabolic stability in Balb-C mouse brain at 21 to 32 MBq, iv after 30 mins by gamma counting; format: ADME, organism-based; conditions: read-out: Stability; summary of the method: as §3
Brain [14] = experiment: Drug uptake in APP/PS1 Alzheimer's disease mouse brain cortex at 11.7 +/- 4.1 MBq at 36 to 45 mins postinjection by uPET analysis relative to control; format: ADME, organism-based; conditions: in vivo
Summary of the method: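 APP/PS1 (homozygous) Tg mice, 24.0 ± 0.4 months old (n = 7), and age-matched C57B6/J controls, 25 ± 2 months old (n = 3). Each mouse got a single bolus of 18F tracer: 11.7 ± 4.1 MBq for Tg, 11.5 ± 3.4 MBq for controls. Images are µPET frames summed over 36–45 min pi, with CT overlaid on an MRI template. Cortical and cerebellar VOI TACs and cortex/cerebellum ratios were derived.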

Cortex [15] = experiment: Drug uptake in APP/PS1 Alzheimer's disease mouse brain cortex at 13.5 MBq at 45 mins postinjection by dual label autoradiography relative to control; format: ADME, organism-based; conditions: in vivo, 0.75 h; summary of the method: as §2
Cortex [16] = experiment: Drug uptake in APP/PS1 Alzheimer's disease mouse brain cortex at 13.5 MBq at 45 mins postinjection by uPET/CT analysis relative to control; format: ADME, organism-based; conditions: in vivo, 0.75 h; summary of the method: as §2

T1 sequence (P05067 whole entry): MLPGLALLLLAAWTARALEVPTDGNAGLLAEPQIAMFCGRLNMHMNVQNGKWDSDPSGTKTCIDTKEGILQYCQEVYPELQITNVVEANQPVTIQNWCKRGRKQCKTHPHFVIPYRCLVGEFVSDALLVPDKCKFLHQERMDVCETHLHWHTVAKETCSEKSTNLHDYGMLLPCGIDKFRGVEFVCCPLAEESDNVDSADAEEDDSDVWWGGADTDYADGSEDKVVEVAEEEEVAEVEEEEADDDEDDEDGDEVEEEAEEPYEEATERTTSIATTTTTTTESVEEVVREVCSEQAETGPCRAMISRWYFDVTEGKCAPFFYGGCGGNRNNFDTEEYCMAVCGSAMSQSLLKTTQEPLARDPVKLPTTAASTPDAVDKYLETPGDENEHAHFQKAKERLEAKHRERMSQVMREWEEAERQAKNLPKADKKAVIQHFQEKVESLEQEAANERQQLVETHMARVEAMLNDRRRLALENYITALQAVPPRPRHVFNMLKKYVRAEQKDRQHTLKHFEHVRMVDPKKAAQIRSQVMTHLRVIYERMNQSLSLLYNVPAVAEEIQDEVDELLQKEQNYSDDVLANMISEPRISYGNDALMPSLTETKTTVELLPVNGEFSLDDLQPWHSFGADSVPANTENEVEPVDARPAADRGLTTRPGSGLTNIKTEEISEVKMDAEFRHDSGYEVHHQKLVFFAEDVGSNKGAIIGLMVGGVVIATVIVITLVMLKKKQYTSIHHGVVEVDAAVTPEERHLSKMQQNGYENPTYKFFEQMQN

Which results are given for [11CH3]Nc1ccc(-c2nc3ccc(O)cc3s2)cc1 [PITTSBURGH COMPOUND B]?
Drug uptake (Brain [1]): Active; Drug uptake (Brain [2]): Active

Which Activity (Cortex [3]) does the source give for CNc1ccc(-c2nc3ccc(O)cc3s2)cc1 here?
Its Activity is “Active”.

With CNc1ccc(-c2cn3c(n2)sc2cc(OCCF)ccc23)cc1 as the compound, how does the Activity (Cortex [4]) read?
The Activity was “Active”.

With [3H]Oc1ccc2nc(-c3ccc(NC)cc3)sc2c1 as the compound, how does the Drug uptake (Cortex [5]) read?
The Drug uptake was “Active”.

And the Drug uptake (Cortex [6])?
The Drug uptake was “Active”.

With CNc1ccc(/C=C/c2ccc(OCCOCCOCC[18F])cc2)cc1 [FLORBETABEN F18] as the compound, how does the Ratio (Brain [7]) read?
Its Ratio is 1.5.

With CNc1ccc(-c2cn3c(n2)sc2cc(OCC[18F])ccc23)cc1 as the compound, how does the pKi [8] read?
The pKi was 8.68.

And the pKi [9]?
The pKi was 8.49.

And the Drug uptake (Brain [1])?
The Drug uptake was “Active”.

And the Drug uptake (Brain [2])?
Its Drug uptake is “Active”.

What about the remaining at 10 min [10] of the same compound?
Its remaining at 10 min is 12%.

And the remaining at 0.5 h [11]?
Its remaining at 0.5 h is 5%.

And the remaining at 10 min [12]?
The remaining at 10 min was 92%.

And the remaining at 0.5 h [13]?
Its remaining at 0.5 h is 88%.

And the Drug uptake (Brain [14])?
Its Drug uptake is “Active”.

And the Drug uptake (Cortex [15])?
The Drug uptake was “Active”.

What about the Drug uptake (Cortex [16]) of the same compound?
Its Drug uptake is “Active”.

Which Ratio (Brain [7]) does the source give for CC(=C(C#N)C#N)c1ccc2cc(N(C)CC[18F])ccc2c1 here?
Its Ratio is 1.3.
